The record followed here is ChEMBL document CHEMBL2434863, “Synthesis and in vitro/in vivo antibacterial activity of oxazolidinones having thiocarbamate at C-5 on the A-ring and an amide- or urea-substituted [1,2,5]triazepane or [1,2,5]oxadiazepane as the C-ring” (Eur J Med Chem, 2013).

Data set [1] concerns the target T1, MAO-B (Rattus norvegicus, UniProt P19643).
T1 sequence (P19643 whole entry): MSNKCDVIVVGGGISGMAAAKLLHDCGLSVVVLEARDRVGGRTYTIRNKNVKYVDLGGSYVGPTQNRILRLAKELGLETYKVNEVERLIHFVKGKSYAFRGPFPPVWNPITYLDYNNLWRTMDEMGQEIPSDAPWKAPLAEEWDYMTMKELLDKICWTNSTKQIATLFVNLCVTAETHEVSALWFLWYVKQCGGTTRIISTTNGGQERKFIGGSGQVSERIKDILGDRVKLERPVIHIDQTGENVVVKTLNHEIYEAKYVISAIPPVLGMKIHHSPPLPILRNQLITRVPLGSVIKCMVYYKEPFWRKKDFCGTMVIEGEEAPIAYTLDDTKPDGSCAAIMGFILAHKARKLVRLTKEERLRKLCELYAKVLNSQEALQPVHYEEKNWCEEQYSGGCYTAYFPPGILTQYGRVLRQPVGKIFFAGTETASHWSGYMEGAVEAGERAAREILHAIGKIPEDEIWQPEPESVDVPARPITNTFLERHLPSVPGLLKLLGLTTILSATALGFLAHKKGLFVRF
Put plainly: Inhibition of MAO-B in rat forebrain using [14C]PEA as substrate at 30 uM incubated for 20 mins prior to substrate addition measured after 10 mins by liquid scintillation counting analysis. It is filed as tissue-based. Conditions: probe [14C]PEA; call rule not given here.

For data set [2], the target named is T2, MAO-A (Rattus norvegicus, UniProt P21396).
T2 sequence (P21396 whole entry): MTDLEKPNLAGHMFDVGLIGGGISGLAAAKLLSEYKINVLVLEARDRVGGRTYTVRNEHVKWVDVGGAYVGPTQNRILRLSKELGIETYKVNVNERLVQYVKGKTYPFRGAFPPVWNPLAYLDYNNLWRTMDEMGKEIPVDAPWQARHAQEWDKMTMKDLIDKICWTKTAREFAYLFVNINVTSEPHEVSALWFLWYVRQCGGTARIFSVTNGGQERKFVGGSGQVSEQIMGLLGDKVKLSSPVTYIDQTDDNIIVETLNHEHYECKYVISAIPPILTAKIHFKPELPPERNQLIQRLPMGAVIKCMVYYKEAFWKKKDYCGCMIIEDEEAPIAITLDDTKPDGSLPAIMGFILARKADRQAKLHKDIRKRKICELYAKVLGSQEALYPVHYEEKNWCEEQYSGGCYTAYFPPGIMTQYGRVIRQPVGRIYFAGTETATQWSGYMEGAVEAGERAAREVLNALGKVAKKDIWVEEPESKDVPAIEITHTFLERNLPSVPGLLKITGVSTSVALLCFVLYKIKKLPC
As to the kind of experiment: Inhibition of MAO-A in rat forebrain using [14C]5-HT as substrate at 30 uM incubated for 20 mins prior to substrate addition measured after 5 mins by liquid scintillation counting analysis. It is filed as tissue-based. Particulars: probe [14C]5-HT.

Data set [3] has as its target Cytochrome P450 3A4 (Homo sapiens, UniProt P08684). Put plainly: Inhibition of CYP3A4 in human liver microsomes assessed as terfenadine hydroxylation after 20 mins by LC/MS/MS analysis. Type of data set: ADME, Microsome. In general terms: Liver microsomes are vesicles of endoplasmic reticulum, rich in cytochrome P450 enzymes.
For data set [4], the target named is Cytochrome P450 2D6 (Homo sapiens, UniProt P10635). As to the kind of experiment: Inhibition of CYP2D6 in human liver microsomes assessed as dextromethorphan O-demethylation after 20 mins by LC/MS/MS analysis. It is filed as ADME, Microsome.
Sequence of Cytochrome P450 2D6 (P10635 whole entry): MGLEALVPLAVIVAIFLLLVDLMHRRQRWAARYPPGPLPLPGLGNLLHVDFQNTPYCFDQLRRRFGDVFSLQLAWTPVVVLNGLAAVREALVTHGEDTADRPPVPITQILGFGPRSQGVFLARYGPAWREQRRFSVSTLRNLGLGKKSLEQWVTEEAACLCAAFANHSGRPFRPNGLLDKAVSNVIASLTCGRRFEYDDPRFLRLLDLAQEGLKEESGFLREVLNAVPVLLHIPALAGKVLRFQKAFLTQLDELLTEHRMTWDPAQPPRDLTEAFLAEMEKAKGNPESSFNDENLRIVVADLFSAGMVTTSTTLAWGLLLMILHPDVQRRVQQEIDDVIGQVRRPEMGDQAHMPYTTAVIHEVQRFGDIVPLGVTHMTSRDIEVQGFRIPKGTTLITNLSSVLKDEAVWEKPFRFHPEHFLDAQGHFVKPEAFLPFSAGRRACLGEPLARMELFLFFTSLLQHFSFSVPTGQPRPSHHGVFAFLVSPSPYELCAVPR
Data set [5] concerns the target Cytochrome P450 2C9 (Homo sapiens, UniProt P11712). As to the kind of experiment: Inhibition of CYP2C9 in human liver microsomes assessed as tolbutamide hydroxylation after 20 mins by LC/MS/MS analysis. It is filed as ADME, Microsome.
For data set [6], the target named is T3, Cytochrome P450 1A2 (Homo sapiens, UniProt P05177).
T3 sequence (P05177 whole entry): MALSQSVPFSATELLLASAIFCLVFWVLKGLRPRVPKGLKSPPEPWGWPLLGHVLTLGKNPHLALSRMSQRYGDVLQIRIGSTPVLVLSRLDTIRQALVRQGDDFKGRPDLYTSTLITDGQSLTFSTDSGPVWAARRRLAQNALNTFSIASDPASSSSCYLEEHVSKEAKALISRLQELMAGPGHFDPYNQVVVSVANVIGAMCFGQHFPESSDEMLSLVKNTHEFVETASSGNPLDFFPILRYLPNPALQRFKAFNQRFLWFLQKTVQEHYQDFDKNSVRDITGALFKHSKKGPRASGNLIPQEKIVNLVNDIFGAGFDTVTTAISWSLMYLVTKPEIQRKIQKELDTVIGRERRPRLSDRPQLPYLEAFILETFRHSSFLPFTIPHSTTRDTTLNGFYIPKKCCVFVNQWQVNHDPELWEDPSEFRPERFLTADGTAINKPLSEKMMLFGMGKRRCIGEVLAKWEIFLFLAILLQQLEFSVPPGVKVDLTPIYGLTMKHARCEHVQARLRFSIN
Put plainly: Inhibition of CYP1A2 in human liver microsomes assessed as ethoxyresorufin O-deethylation after 20 mins by fluorescence plate reader analysis. Type of data set: ADME, Microsome.

Data set [7] deals with Staphylococcus aureus. Put plainly: Antibacterial activity against methicillin-resistant Staphylococcus aureus SR3637 infected in JCL/ICR mouse systemic infection model assessed as mortality administered as iv measured over 7 days. Type of data set: functional. Particulars: 168 h. Put shortly:
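Lethal systemic infection model in mice; test agents were given intravenously.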

Data set [8] concerns Staphylococcus aureus. Put plainly: Antibacterial activity against methicillin-resistant Staphylococcus aureus SR3637 assessed as growth inhibition by broth microdilution method. It is filed as functional.
Data set [9] concerns Haemophilus influenzae. As to the kind of experiment: Antibacterial activity against Haemophilus influenzae SR27914 clinical isolate assessed as growth inhibition by broth microdilution method. Type of data set: functional. For orientation: Broth dilution looks for growth in wells or tubes with falling amounts of substance.
Data set [10] concerns Streptococcus pneumoniae. Put plainly: Antibacterial activity against Streptococcus pneumoniae SR26207 clinical isolate assessed as growth inhibition by broth microdilution method. It is filed as functional.
Data set [11] relates to Staphylococcus aureus. As to the kind of experiment: Antibacterial activity against linezolid-resistant Staphylococcus aureus NRS271 assessed as growth inhibition by broth microdilution method. It is filed as functional.
Data set [12] has as its system Enterococcus faecalis. Put plainly: Antibacterial activity against Enterococcus faecalis SR1004 clinical isolate assessed as growth inhibition by broth microdilution method. Type of data set: functional.
The test system of data set [13] is Staphylococcus aureus. Put plainly: Antibacterial activity against Staphylococcus aureus SR20549 clinical isolate assessed as growth inhibition by broth microdilution method. Type of data set: functional.
For data set [14], the system named is Staphylococcus aureus. As to the kind of experiment: Antibacterial activity against Staphylococcus aureus Smith assessed as growth inhibition by broth microdilution method. Type of data set: functional.
Data set [15] deals with Moraxella catarrhalis. As to the kind of experiment: Antibacterial activity against Moraxella catarrhalis SR26840 clinical isolate assessed as growth inhibition by broth microdilution method. It is filed as functional.
For data set [16], the system named is Enterococcus faecium. As to the kind of experiment: Antibacterial activity against Enterococcus faecium SR7940 clinical isolate assessed as growth inhibition by broth microdilution method. Type of data set: functional.
Data set [17] deals with Staphylococcus aureus. Put plainly: Potency index, ratio of linezolid ED50 to compound ED50 for methicillin-resistant Staphylococcus aureus SR3637 infected in iv dosed JCL/ICR mouse systemic infection model. It is filed as functional.
Data set [18] deals with Haemophilus influenzae. Put plainly: Potency index, ratio of linezolid MIC to compound MIC for Haemophilus influenzae SR27914 clinical isolate. It is filed as functional.
Data set [19] deals with Streptococcus pneumoniae. As to the kind of experiment: Potency index, ratio of linezolid MIC to compound MIC for Streptococcus pneumoniae SR26207 clinical isolate. Type of data set: functional.
The test system of data set [20] is Moraxella catarrhalis. Put plainly: Potency index, ratio of linezolid MIC to compound MIC for Moraxella catarrhalis SR26840 clinical isolate. Type of data set: functional.
Data set [21] relates to Enterococcus faecium. Put plainly: Potency index, ratio of linezolid MIC to compound MIC for Enterococcus faecium SR7940 clinical isolate. It is filed as functional.
In data set [22] the test system is Enterococcus faecalis. As to the kind of experiment: Potency index, ratio of linezolid MIC to compound MIC for Enterococcus faecalis SR1004 clinical isolate. Type of data set: functional.
In data set [23] the test system is Staphylococcus aureus. As to the kind of experiment: Potency index, ratio of linezolid MIC to compound MIC for Staphylococcus aureus Smith. Type of data set: functional.
The test system of data set [24] is Staphylococcus aureus. Put plainly: Potency index, ratio of linezolid MIC to compound MIC for Staphylococcus aureus SR20549 clinical isolate. It is filed as functional.

Some results are limits rather than exact numbers.

Sequence of Cytochrome P450 2C9 (P11712 whole entry): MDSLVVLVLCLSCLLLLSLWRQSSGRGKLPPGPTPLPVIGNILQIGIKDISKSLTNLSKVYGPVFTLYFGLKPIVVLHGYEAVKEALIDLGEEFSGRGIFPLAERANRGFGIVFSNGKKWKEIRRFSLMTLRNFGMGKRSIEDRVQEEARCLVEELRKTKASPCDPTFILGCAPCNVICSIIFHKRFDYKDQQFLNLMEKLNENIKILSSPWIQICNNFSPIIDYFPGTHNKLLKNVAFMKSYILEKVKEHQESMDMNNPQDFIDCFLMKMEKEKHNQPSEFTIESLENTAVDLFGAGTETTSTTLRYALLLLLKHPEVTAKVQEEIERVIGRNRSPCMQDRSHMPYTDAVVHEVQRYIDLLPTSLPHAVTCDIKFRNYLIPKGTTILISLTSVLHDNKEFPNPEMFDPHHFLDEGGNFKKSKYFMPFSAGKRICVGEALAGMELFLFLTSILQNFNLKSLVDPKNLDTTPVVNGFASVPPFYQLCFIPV
Sequence of Cytochrome P450 3A4 (P08684 whole entry): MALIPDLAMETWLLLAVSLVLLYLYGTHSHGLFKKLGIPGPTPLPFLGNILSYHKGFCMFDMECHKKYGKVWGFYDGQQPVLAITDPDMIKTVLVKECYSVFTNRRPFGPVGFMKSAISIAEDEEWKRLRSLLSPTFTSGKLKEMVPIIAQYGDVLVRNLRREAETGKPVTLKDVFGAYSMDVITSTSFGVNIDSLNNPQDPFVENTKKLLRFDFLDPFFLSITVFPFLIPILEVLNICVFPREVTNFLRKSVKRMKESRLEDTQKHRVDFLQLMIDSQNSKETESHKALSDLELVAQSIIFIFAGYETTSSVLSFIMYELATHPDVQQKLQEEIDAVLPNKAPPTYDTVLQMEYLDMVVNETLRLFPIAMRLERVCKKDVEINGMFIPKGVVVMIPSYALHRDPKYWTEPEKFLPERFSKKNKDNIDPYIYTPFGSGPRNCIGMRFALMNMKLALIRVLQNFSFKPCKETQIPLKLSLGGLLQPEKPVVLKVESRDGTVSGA

In general, inhibition refers to the change of the read-out against control, counted positive when it falls. Low readings indicate a response near the control, high ones a response far below the control. A word on the IC50: it is the concentration that inhibits the measured activity by half. By ED50 is commonly meant the dose that gives a 50% effect, or the effect in half of the subjects. In data set [1], `CNC(=O)N1CCN(c2ccc(N3C[C@H](CNC(=S)OC)OC3=O)cc2F)CCN1` yielded an inhibition at 10 min, 30 µM of 3.1%. This compound showed an inhibition at 5 min, 30 µM in data set [2] of 3.4%. Further, the IC50 in data set [3], in data set [4], in data set [5] and in data set [6] was more than 20 µM in each case. Besides, the ED50 in [7] worked out at 0.86 mg/kg. Besides, the MIC in data set [8] is 0.5 µg/mL; in [9], 16 µg/mL; in [10] it was 0.25 µg/mL; in data set [11], 8 µg/mL; in [12], 0.5 µg/mL; in data set [13] it was 0.25 µg/mL. The MIC in data set [14] was determined as 0.5 µg/mL; in [15] it was 2 µg/mL; in data set [16] it was 0.25 µg/mL.
Regarding `COC(=S)NC[C@H]1CN(c2ccc(N3CCNN(C(=O)C(F)F)CC3)c(F)c2)C(=O)O1`, in data set [17], the “Ratio ED50” value came out at 3. The same compound yielded an inhibition at 10 min, 30 µM in [1] of 0.1%. This compound displayed an inhibition at 5 min, 30 µM in [2] of 9.2%. Further, the IC50 in [3], in data set [4], in data set [5] and in [6] was more than 20 µM each time. The median effective dose (ED50) in data set [7] worked out at 0.77 mg/kg. In addition, the MIC came out at 0.25 µg/mL in data set [8]; 4 µg/mL in data set [9]; 0.063 µg/mL in data set [10]; 4 µg/mL in data set [11]; 0.25 µg/mL in data set [12]; 0.125 µg/mL in [13]. In addition, the MIC came to 0.5 µg/mL in [14], 2 µg/mL in [15] and 0.25 µg/mL in data set [16].
As for `COC(=S)NC[C@H]1CN(c2ccc(N3CCNN(C=O)CC3)c(F)c2)C(=O)O1`, the ED50 in [7] was found to be 2.95 mg/kg. The MIC came to 0.25 µg/mL in data set [8]; 4 µg/mL in data set [9]; 0.063 µg/mL in [10]; 4 µg/mL in data set [11]; 0.25 µg/mL in [12]; 0.25 µg/mL in data set [13]. The MIC stood at 0.25 µg/mL in [14], 2 µg/mL in [15] and 0.25 µg/mL in data set [16]. Also, the Ratio in data set [18], in data set [19], in data set [20], in data set [21], in data set [22] and in data set [23] was 4 each time. Moreover, the Ratio in data set [24] was 4.
Regarding `CC(=O)NC[C@H]1CN(c2ccc(N3CCOCC3)c(F)c2)C(=O)O1` [LINEZOLID], the “inhibition (INH)” value is “Active” in [3] (human, microsomes, 20 min); “Active” in data set [4] (human, microsomes, 20 min); “Active” in data set [5] (human, microsomes, 20 min); “Active” in data set [6] (human, microsomes, 20 min). Besides, the MIC in data set [9] was 16 µg/mL; in data set [11], 32 µg/mL; in data set [15], 8 µg/mL; in data set [16] it was 2 µg/mL.
